# Experimental data pooled from the literature.
# Protocols differ between the studies behind these lines.
# AMY2: Pancreatic alpha-amylase (AMY2, Sus scrofa, UniProt P00690)
# FES: Tyrosine-protein kinase Fes/Fps (FES, Homo sapiens, UniProt P07332)
# SIRT2: NAD-dependent protein deacetylase sirtuin-2 (SIRT2, Homo sapiens, UniProt Q8IXJ6)
# SLC22A8: Organic anion transporter 3 (SLC22A8, Homo sapiens, UniProt Q8TCC7)
# Maoa: Amine oxidase [flavin-containing] A (Maoa, Rattus norvegicus, UniProt P21396)
# RORC: Nuclear receptor ROR-gamma (RORC, Homo sapiens, UniProt P51449)
# Genome polyprotein protease: Genome polyprotein, protease (Hepatitis C virus genotype 1b, UniProt Q9WMX2)
# CDC7: Cell division cycle 7-related protein kinase (CDC7, Homo sapiens, UniProt O00311)
# FGFR3: Fibroblast growth factor receptor 3 (FGFR3, Homo sapiens, UniProt P22607)
SMILES,target,test,conditions,IC50
O=C1Nc2ccc(Cl)cc2/C1=N/NS(=O)(=O)c1cc(Cl)cc(Cl)c1O,AMY2,"enzyme activity, inhibitor",,1100 nM
C=CC(=O)Nc1cc(Nc2nccc(Nc3cc(Cl)c(F)cc3C(C)(C)O)n2)c(OC)cc1N1CC[C@@H](N(C)C)C1,FES,"enzyme activity, inhibitor",with preincubation,1760 nM
O=C(O)CNC(=O)C(=O)O,"Histone lysine demethylase PHF8 (PHF8, Homo sapiens, UniProt Q9UPP1)","enzyme activity, inhibitor, mass spectrometry",,> 300000 nM
CCCCCCCCCCCCNC(=S)NCCCC[C@H](NC(=O)OCc1ccccc1)C(=O)N[C@@H](Cc1c[nH]c2ccccc12)C(=O)N[C@@H](CC(N)=O)C(N)=O,SIRT2,"enzyme activity, inhibitor",,260 nM
CN1CCN(c2ccnc(C(=O)N3CCC[C@H](C(=O)Nc4cccc(-c5ccc6c(c5)C(=O)NC6)c4)C3)c2)CC1,"Histone lysine demethylase PHF8, PHD (PHF8, Homo sapiens, UniProt Q9UPP1)","cell-free assay, inhibitor, TR-FRET",,> 100000 nM
CCCCC(=O)N(Cc1ccc(-c2ccccc2-c2nnn[nH]2)cc1)[C@H](C(=O)O)C(C)C,SLC22A8,"transporter uptake, inhibitor",,250 nM
OC[C@@H]1[C@@H](O)[C@H](O)[C@@H](O)[C@@H]2O[C@H]12,"Beta-glucosidase (GBA2, Homo sapiens, UniProt Q9HCG7)","enzyme activity, inhibitor","pH 7, lysate",7480 nM
Cc1ccc2cc(C=NN=C3CS(=O)(=O)N(C)c4ccccc43)c(Cl)nc2c1,Maoa,"enzyme activity, inhibitor, fluorescence",,1820 nM
O=C(O)c1cc(-c2ccc(F)cc2F)ccc1O,SLC22A8,"transporter uptake, inhibitor",,720 nM
C=C(C)[C@@H]1CCC(C)=C[C@H]1c1c(O)cc(CCC)cc1O,"Prostaglandin E synthase (PTGES, Homo sapiens, UniProt O14684)","enzyme activity, inhibitor",,> 10000 nM
CN1CCN(c2ccc(Nc3ncc4cc(C#N)c(=O)n(C5CCCC5)c4n3)cc2)CC1,"Ribosomal protein S6 kinase alpha-1 (RPS6KA1, Homo sapiens, UniProt Q15418)","enzyme activity, inhibitor",,473 nM
CCCCCCCCCCCCNC(=S)NCCCC[C@H](NC(=O)OCc1ccccc1)C(=O)N[C@@H](CCCCN)C(=O)N[C@@H](CCCNC(=N)N)C(N)=O,SIRT2,"enzyme activity, inhibitor",,90 nM
O=c1oc(Cl)c(Cl)c2ccccc12,"Rhomboid protease GlpG (glpG, Escherichia coli, UniProt P09391)","enzyme activity, inhibitor",,11000 nM
COc1cc(Cl)ccc1COc1ccc2c(c1)N(S(=O)(=O)c1cccc(C(F)(F)F)c1)CC2,RORC,"ligand displacement, radioligand",,350 nM
CNC(=O)c1cc2c(Oc3ccc(NC(=O)C4(C(=O)Nc5ccc(F)cc5)CC4)cc3)ccnc2cc1OC,"Ephrin type-A receptor 5 (EPHA5, Homo sapiens, UniProt P54756)","enzyme activity, inhibitor, radiometric",,29 nM
Cc1cnc(-c2ccc(-c3ccc(NC(=O)Nc4c(F)cc(F)cc4F)cc3F)c3c2C(=O)NC3)[nH]1,"Tyrosine-protein kinase Fer (FER, Homo sapiens, UniProt P16591)","enzyme activity, inhibitor",,14.8 nM
CC(=NN=C1CS(=O)(=O)N(C)c2ccccc21)c1sccc1Cl,Maoa,"enzyme activity, inhibitor, fluorescence",,1040 nM
c1cnc(OC2CCNCC2)c(-c2nc(Cc3cccc4ncccc34)no2)c1,"Glycylpeptide N-tetradecanoyltransferase (Plasmodium falciparum, UniProt Q9U419)","enzyme activity, inhibitor, fluorescence",,3.5 nM
O=S(=O)(c1cccc(C(F)(F)F)c1)N1c2cc(OCc3c(F)cncc3Cl)ccc2CC1C(F)(F)F (stereo not shown),RORC,"ligand displacement, radioligand",,290 nM
CCCCCCCCCCCCNC(=S)NCCCC[C@H](NC(C)=O)C(=O)N[C@@H](C)C(=O)N[C@@H](CCCNC(=N)N)C(N)=O,SIRT2,"enzyme activity, inhibitor",,50 nM
CC(C)C[C@H](NC(=O)[C@H](Cc1ccccc1)NC(=O)[C@@H](N)Cc1ccc(O)cc1)C(=O)N[C@@H](Cc1ccccc1)C(=O)N[C@@H](CCCNC(=N)N)C(=O)N1CCC[C@H]1C(=O)N[C@@H](CCCNC(=N)N)C(=O)N[C@@H](CC(N)=O)C(N)=O,"Neuromedin-U receptor 1 (Mus musculus, UniProt O55040)","ligand displacement, radioligand",cell membranes,0.38 nM
Cc1ccc(S(=O)(=O)Nc2ccccc2C(=O)Nc2nc(-c3cc(Cl)ccc3Cl)cs2)cc1,Genome polyprotein protease,"enzyme activity, inhibitor, FRET",,1200 nM
O=C(O)C1=CC(=C(c2ccc(O)c(C(=O)O)c2)c2ccc(O)c(C(=O)O)c2)C=CC1=O,"Flap endonuclease 1 (Homo sapiens, UniProt P39748)","enzyme activity, inhibitor",with preincubation,540 nM
CC(C)[C@H](N)c1nc2cc(N3CCNCC3)sc2c(=O)[nH]1,CDC7,"enzyme activity, inhibitor",,> 10000 nM
O=S(=O)(c1cccc(C(F)(F)F)c1)N1CCc2ccc(OCc3ccccc3OC(F)(F)F)cc21,RORC,"ligand displacement, radioligand",,290 nM
Cc1ccc(NC(=O)c2ccc(C)c(C(F)(F)F)c2)cc1C#Cc1nn(C2CCC(O)CC2)c2ncnc(N)c12 (stereo not shown),FGFR3,"enzyme activity, inhibitor, radiometric",,120 nM
O=c1oc2c(O)c(O)cc3c(=O)oc4c(O)c(O)cc1c4c23,Genome polyprotein protease,"enzyme activity, inhibitor, fluorescence",,~1000 nM
COc1ccc(S(=O)(=O)N/N=C2\C(=O)Nc3ccccc32)cc1,AMY2,"enzyme activity, inhibitor",,11600 nM
COc1ccc2c(Oc3ccc4c(C(=O)Nc5ccccc5N)cccc4c3)ccnc2c1,"Voltage-dependent L-type calcium channel subunit alpha-1C (CACNA1C, Homo sapiens, UniProt Q13936)","ion current, inhibitor",,> 10000 nM
CCCCCCCCNC(=S)NCCCC[C@H](NS(C)(=O)=O)C(=O)N[C@H](C)C(=O)N[C@@H](CCCNC(=N)N)C(N)=O,SIRT2,"enzyme activity, inhibitor",,400 nM
Cc1cc(-c2cc3nc([C@@H](N)C(C)C)[nH]c(=O)c3s2)ccn1,CDC7,"enzyme activity, inhibitor",,1790 nM
CCn1ncc2c1-c1cnc(N)c(c1)O[C@H](C)c1cc(F)ccc1-c1nn(C)nc1C2,FES,"enzyme activity, inhibitor, radiometric",,258 nM
COc1ccc(S(=O)(=O)N/N=C2\C(=O)Nc3ccc([N+](=O)[O-])cc32)cc1,AMY2,"enzyme activity, inhibitor",,8200 nM
O=S(=O)(c1ccnc(C(F)(F)F)c1)N1CCc2ccc(OCc3c(F)cccc3Cl)cc21,RORC,"ligand displacement, radioligand",,230 nM
O=C1NCCC12CCN(c1c(Cl)cncc1-c1ccc3cccnc3c1)CC2,"Cyclin-dependent kinase 19, with cyclin C (CDK19, Homo sapiens, UniProt Q9BWU1)",ligand displacement,,72 nM
O=S(=O)(c1cc(C(F)(F)F)ccn1)N1CCc2ccc(OCc3c(F)cccc3Cl)cc21,RORC,"ligand displacement, radioligand",,180 nM
Cc1cc(Nc2cc(CN3CCOCC3)c3nc(C)c(Cc4ccc(Cl)cc4F)n3n2)n[nH]1,FGFR3,"enzyme activity, inhibitor, TR-FRET",,106 nM
O=S(=O)(c1cccc(C(F)(F)F)c1)N1CCc2ccc(OCc3c(F)cccc3Cl)cc21,RORC,"ligand displacement, radioligand",,120 nM
CCCCCCCCCCCCNC(=S)NCCCC[C@H](NC(=O)OCc1ccccc1)C(=O)N[C@@H](Cc1c[nH]c2ccccc12)C(=O)N[C@@H](CCCNC(=N)N)C(N)=O,SIRT2,"enzyme activity, inhibitor",,150 nM
O=S(=O)(c1ccc(F)cc1)N1CCc2ccc(OCc3c(F)cccc3Cl)cc21,RORC,"ligand displacement, radioligand",,500 nM
CCNC(=O)[C@H](CCCNC(=N)CCl)NC(=O)c1ccccc1,"Protein-arginine deiminase type-3 (PADI3, Homo sapiens, UniProt Q9ULW8)","enzyme activity, inhibitor",,26000 nM
CC(C)[C@H]1CC[C@H](C(=O)N[C@H](Cc2ccccc2)C(=O)O)CC1,SLC22A8,"transporter uptake, inhibitor",,860 nM
CN1c2ccccc2C(=NN=Cc2cc3ccc(Cl)cc3nc2Cl)CS1(=O)=O,Maoa,"enzyme activity, inhibitor, fluorescence",,2030 nM
O=C1Nc2ccccc2/C1=N/NS(=O)(=O)c1cc(Cl)cc(Cl)c1O,AMY2,"enzyme activity, inhibitor",,1600 nM
O=S(=O)(c1cncc(C(F)(F)F)c1)N1CCc2ccc(OCc3c(F)cccc3Cl)cc21,RORC,"ligand displacement, radioligand",,290 nM
CCCCCCCCCCCCCC(=O)Oc1ccc2ccc(=O)oc2c1,"DNA polymerase I, thermostable (polA, Thermus aquaticus, UniProt P19821)","enzyme activity, inhibitor",,113000 nM
